Test results from ChEMBL document CHEMBL5321232, “Synthesis and biological evaluation of dual MDM2/XIAP inhibitors based on the tetrahydroquinoline scaffold” (Eur J Med Chem, 2023).

Columns and labels:
[1] = Antiproliferative activity against human EU-1 cells assessed as inhibition of cell growth incubated for 44 hrs by WST assay; assay type: functional, cell-based; settings: EU-1, 44 h
Method in brief: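 Pediatric ALL-derived EU-1 cells grown in RPMI 1640 with 10% FBS, 2 mmol/L L-glutamine and penicillin/streptomycin at 37 °C, 5% CO2. Compounds given at graded concentrations for 44 h. WST (25 μg/well) then added for a further 4 h. OD read at 450 nm against a 620 nm reference, with cell-free wells for background.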

CWR22R [2] = assay: Antiproliferative activity against human 22Rv1 cells assessed as inhibition of cell growth incubated for 72 hrs by MTS assay; assay type: functional, cell-based; settings: 22Rv1, 72 h
Method in brief: (§1)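 Cells seeded at 3,000–8,000 per well according to growth rate and incubated overnight. They were then exposed to compounds over 3 nM–100 μM for 72 h, four replicates per concentration. MTS added, 1.5 h in the dark at 37 °C, absorbance read at 490 nm. IC50 normalized to untreated cells and fitted by nonlinear regression.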

A-375 = assay: Antiproliferative activity against human A-375 cells assessed as inhibition of cell growth incubated for 72 hrs by MTS assay; settings: A-375, 72 h
MDA-MB-231 = assay: Antiproliferative activity against human MDA-MB-231 cells assessed as inhibition of cell growth incubated for 72 hrs by MTS assay; assay type: functional, cell-based; settings: MDA-MB-231, 72 h; method in brief: as §1
CWR22R [3] = assay: Inhibition of colony formation in human 22Rv1 cells assessed as reduction in number of clonogenic cells incubated for 14 days and subsequent media replacement with compound for every 3 days by crystal violet staining based microscopic analysis; assay type: functional, cell-based; settings: dose 1-10 µM, time 14.0 day
Method in brief: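 22Rv1 cells in log phase were seeded at 2,000 per well and incubated 72 h. They were then treated with 1, 5 or 10 μM for 14 days, with medium ± compound renewed every 3 days. Colonies were fixed in cold methanol, stained with 0.5% crystal violet and counted microscopically. Run in triplicate; area expressed relative to vehicle (100%) as mean ± SEM of three biological replicates.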

Compound	IC50 (A-375)	IC50 (MDA-MB-231)	IC50 [1]	IC50 (CWR22R [2])	inhibition (CWR22R [3])
Cc1ccc(NS(=O)(=O)c2ccc3c(c2)C2OCCC2C(c2ccc4c(c2)CCO4)N3)cc1C (configuration not stated)	4600 nM	3200 nM	> 10000 nM	> 10000 nM	
CC(=O)c1ccc(NS(=O)(=O)c2ccc3c(c2)C2OCCC2C(c2ccc(C(=O)C(C)C)cc2)N3)cc1 (configuration not stated)	2000 nM	2100 nM	1500 nM	3300 nM	
CC(=O)Nc1ccc(C2Nc3ccc(S(=O)(=O)Nc4ccc(C)c(C)c4)cc3C3OCCC23)cc1 (configuration not stated)	8100 nM	5100 nM	4500 nM	> 10000 nM	
Cc1ccc(S(=O)(=O)Nc2ccc3c(c2)C2OCCC2C(c2ccc(C(=O)C(C)C)cc2)N3)cc1C (configuration not stated)	2500 nM	1300 nM	600 nM	4000 nM	
CC(C)C(=O)c1ccc(C2Nc3ccc(S(=O)(=O)Nc4ccc5c(c4)COC5=O)cc3C3OCCC23)cc1 (configuration not stated)	> 10000 nM	3800 nM	3800 nM		
CC(=O)c1cccc(NS(=O)(=O)c2ccc3c(c2)C2OCCC2C(c2cccc(C(C)=O)c2)N3)c1 (configuration not stated)	2500 nM	2200 nM	1000 nM	> 10000 nM	
Cc1ccc(NS(=O)(=O)c2ccc3c(c2)C2OCCC2C(c2ccc(C(=O)C(C)C)cc2)N3)cc1C (configuration not stated)	2200 nM	2200 nM	500 nM	5300 nM	Dose-Dependent Effect
CCc1cccc(NS(=O)(=O)c2ccc3c(c2)C2OCCC2C(c2ccc(C(=O)C(C)C)cc2)N3)c1 (configuration not stated)	3200 nM	1500 nM	2100 nM	1100 nM	
CN[C@@H](C)C(=O)N[C@H](C(=O)N1CCC[C@H]1C(=O)Nc1snnc1-c1ccccc1)C1CCCCC1 [GDC-0152]			800 nM		
CCC(=O)c1cccc(NS(=O)(=O)c2ccc3c(c2)C2OCCC2C(c2ccc(C(=O)C(C)C)cc2)N3)c1 (configuration not stated)	1300 nM	1900 nM	1500 nM	3500 nM	
CC(C)C(=O)c1ccc(C2Nc3ccc(S(=O)(=O)Nc4cccc(C(C)(C)C)c4)cc3C3OCCC23)cc1 (configuration not stated)	5100 nM	2000 nM	6200 nM	1300 nM	
CC(=O)c1cccc(S(=O)(=O)Nc2ccc3c(c2)C2OCCC2C(c2ccc(C(=O)C(C)C)cc2)N3)c1 (configuration not stated)	4700 nM	2000 nM	700 nM	7700 nM	
CC(=O)c1cccc(NS(=O)(=O)c2ccc3c(c2)C2OCCC2C(c2ccc4c(c2)CCO4)N3)c1 (configuration not stated)	1300 nM	1100 nM	7200 nM	6300 nM	
CC(=O)c1cccc(NS(=O)(=O)c2ccc3c(c2)C2OCCC2C(c2ccccc2)N3)c1 (configuration not stated)	900 nM	900 nM	1300 nM	> 10000 nM	
CC(C)[C@@H](CS(=O)(=O)C(C)C)N1C(=O)[C@@](C)(CC(=O)O)C[C@H](c2cccc(Cl)c2)[C@H]1c1ccc(Cl)cc1 [NAVTEMADLIN]	600 nM	> 10000 nM	900 nM	300 nM	
CC(C)C(=O)c1ccc(C2Nc3ccc(S(=O)(=O)Nc4ccc5c(c4)OCO5)cc3C3OCCC23)cc1 (configuration not stated)	5900 nM	3300 nM	5300 nM	7900 nM	
CC(C)C(=O)c1ccc(C2Nc3ccc(S(=O)(=O)Nc4cccc(C(C)C)c4)cc3C3OCCC23)cc1 (configuration not stated)	2200 nM	1100 nM	6500 nM	2100 nM	
Cc1ccc(NS(=O)(=O)c2ccc3c(c2)C2OCCC2C(c2c[nH]c4ccccc24)N3)cc1C (configuration not stated)	> 10000 nM	> 10000 nM	9200 nM		
CC(=O)c1cccc(NS(=O)(=O)c2ccc3c(c2)C2OCCC2C(c2ccc(C(C)C)cc2)N3)c1 (configuration not stated)	1900 nM	600 nM	600 nM	> 10000 nM	

The next lines start with results.

IC50 (A-375)	IC50 (MDA-MB-231)	Compound	IC50 [1]	IC50 (CWR22R [2])	inhibition (CWR22R [3])
12100 nM	3000 nM	Cc1ccc(NS(=O)(=O)c2ccc3c(c2)C2OCCC2C(C2CCOCC2)N3)cc1C (configuration not stated)	1600 nM	> 10000 nM	
9800 nM	5700 nM	Cc1ccc(NS(=O)(=O)c2ccc3c(c2)C2OCCC2C(C2CCCCC2)N3)cc1C (configuration not stated)	800 nM	> 10000 nM	
> 10000 nM	> 10000 nM	O=S(=O)(Nc1ccc(C(F)(F)F)c(C(F)(F)F)c1)c1ccc2c(c1)C1OCCC1C(C1CCCCC1)N2 (configuration not stated)	> 10000 nM		
> 10000 nM	> 10000 nM	O=S(=O)(Nc1ccccc1)c1ccc2c(c1)C1OCCC1C(C1CCCCC1)N2 (configuration not stated)	2600 nM		
> 10000 nM	> 10000 nM	Cc1cc(NS(=O)(=O)c2ccc3c(c2)C2OCCC2C(C2CCCCC2)N3)ccc1C(F)(F)F (configuration not stated)	3300 nM		
1100 nM	1000 nM	CC(=O)c1cccc(NS(=O)(=O)c2ccc3c(c2)C2OCCC2C(C2CCCCC2)N3)c1 (configuration not stated)	1500 nM	> 10000 nM	
700 nM	1100 nM	Cc1ccc(NS(=O)(=O)c2ccc3c(c2)C2OCCC2C(C2CCN(C(=O)OC(C)(C)C)CC2)N3)cc1C (configuration not stated)	1400 nM	> 10000 nM	
> 10000 nM	2200 nM	O=S(=O)(Nc1ccc2c(c1)CCCC2)c1ccc2c(c1)C1OCCC1C(C1CCCCC1)N2 (configuration not stated)	2300 nM	> 10000 nM	
1800 nM	1100 nM	CN(C)c1cccc(NS(=O)(=O)c2ccc3c(c2)C2OCCC2C(C2CCCCC2)N3)c1 (configuration not stated)	4000 nM	> 10000 nM	
> 10000 nM	> 10000 nM	O=S(=O)(Nc1ccc(Cl)c(Cl)c1)c1ccc2c(c1)C1OCCC1C(C1CCCCC1)N2 (configuration not stated)	1800 nM		
> 10000 nM	> 10000 nM	O=S(=O)(Nc1ccc(Br)c(Br)c1)c1ccc2c(c1)C1OCCC1C(C1CCCCC1)N2 (configuration not stated)	5100 nM		
900 nM	1600 nM	CC(C)C(=O)c1ccc(C2Nc3ccc(S(=O)(=O)Nc4cccc(N(C)C)c4)cc3C3OCCC23)cc1 (configuration not stated)	7500 nM	700 nM	
> 10000 nM	> 10000 nM	CC(=O)N1CCC(C2Nc3ccc(S(=O)(=O)Nc4ccc(C)c(C)c4)cc3C3OCCC32)CC1 (configuration not stated)	> 10000 nM		
7500 nM	2400 nM	CC1CCC(NS(=O)(=O)c2ccc3c(c2)C2OCCC2C(C2CCCCC2)N3)CC1 (configuration not stated)	1900 nM	> 10000 nM	
